For assay [1], the system named is MTCC-96 (Staphylococcus aureus). Put plainly: Agar-disc diffusion, S. aureus. The class given is cell-based. The settings on record: MTCC96, read-out: Diameter of Growth Inhibition Zone, S. aureus. Background: Agar diffusion results depend on both activity and mobility in agar.
The subject of assay [2] is E. coli. Put plainly: Minimal inhibitory concentration, E. coli. Type of assay: cell-based. The settings on record: Escherichia coli, read-out: Minimal Inhibitory Concentration (MIC), E. coli.
Assay [3] has as its system B. cereus. Put plainly: Minimal inhibitory concentration, B. cereus. The settings on record: Bacillus cereus, read-out: Minimal Inhibitory Concentration (MIC), B. cereus. The class given is cell-based.
Assay [4] deals with recultured (Enterobacter aerogenes). Put plainly: Agar-disc diffusion, E. aerogenes. Type of assay: cell-based. The settings on record: Klebsiella aerogenes, read-out: Diameter of Growth Inhibition Zone, E. aerogenes.
Assay [5] deals with MTCC-2453 (Pseudomonas aeruginosa). Nature of the assay: Agar-disc diffusion, P. aeruginosa. The class given is cell-based. The settings on record: MTCC2453, read-out: Diameter of Growth Inhibition Zone, P. aeruginosa.
Assay [6] has as its system MTCC-1306 (Bacillus cereus). Nature of the assay: Agar-disc diffusion, B. cereus. The settings on record: MTCC1306, read-out: Diameter of Growth Inhibition Zone, B. cereus. The class given is cell-based.
The test system of assay [7] is S. aureus. Put plainly: Minimal inhibitory concentration, S. aureus. The conditions noted are these: Staphylococcus aureus, read-out: Minimal Inhibitory Concentration (MIC), S. aureus. The class given is cell-based. A digest of the protocol: (§1)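 Agar disc diffusion against bacterial strains, following a previously reported method. Strains were P. aeruginosa MTCC-2453 and S. aureus MTCC-96. Test compounds were anthraquinone-linked coumarins. MIC was reported in µg/mL.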

Assay [8] concerns P. aeruginosa. Nature of the assay: Minimal inhibitory concentration, P. aeruginosa. The class given is cell-based. The settings on record: Pseudomonas aeruginosa, read-out: Minimal Inhibitory Concentration (MIC), P. aeruginosa. In outline: as §1
Assay [9] has as its system MTCC-739 (Escherichia coli). Put plainly: Agar-disc diffusion, E. coli. The settings on record: MTCC739, read-out: Diameter of Growth Inhibition Zone, E. coli. Type of assay: cell-based.
Assay [10] has as its system Tyrosinase from mushrooms. Put plainly: Mushroom tyrosinase inhibition, L-dopa as substrate. Type of assay: biochemical. The conditions noted are these: mean ± SD of three experiments.

These results are taken from paper PMC10864903 (Heliyon, 2024).

In general, zone of inhibition refers to the extent of the growth-free halo in a diffusion test.

Molecules are shown by their SMILES. In brackets after ≈: the same amount, converted by molar mass.

As for `O=C(O)c1cn(C2CC2)c2cc(N3CCNCC3)c(F)cc2c1=O` [Ciprofloxacin, ciprofloxacin], the zone of inhibition at 100 µg/disc in assay [1] came to 25 mm; in [4] it was 30 mm; in assay [5] it was 26 mm; in [6], 22 mm; in [9], 27 mm. Moreover, the MIC in assay [2] stood at 0.5 mg/L (≈ 1.51 µM); in assay [3] it was 2 mg/L (≈ 6.04 µM); in assay [7], 1 mg/L (≈ 3.02 µM); in assay [8], 1 mg/L (≈ 3.02 µM).
For `O=c1cc(CO)occ1O` [Kojic acid, kojic acid], the “Tyrosinase inhibitory activity (%) at 25 μg/mL” value in assay [10] (25 μg/mL) is recorded as 55.67 ± 0.12%. In addition, in assay [10] (50 μg/mL), the “Tyrosinase inhibitory activity (%) at 50 μg/mL” value worked out at 68.62 ± 0.32%. In addition, the “Tyrosinase inhibitory activity (%) at 100 μg/mL” value in assay [10] (100 μg/mL) came out at 85.54 ± 0.23%.
